Experimental data: ChEMBL document CHEMBL1126259, “omega-[(4-Phenyl-2-quinolyl)oxy]alkanoic acid derivatives: a new family of potent LTB4 antagonists” (J Med Chem, 1992)
pIC50: −log10 of the molar value.

biological target: Leukotriene B4 receptor 1 (Homo sapiens, UniProt Q15722); assay: Inhibition of [3H]LTB4 binding to Leukotriene B4 receptor in the human polymorphonuclear leukocytes; details: not given
Outline: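 Human blood PMNs were isolated by dextran T500 sedimentation, Ficoll-Hypaque centrifugation and hypotonic lysis. Cells were suspended in Hanks' solution with 5 mmol/L HEPES and 1 g/L ovalbumin, then incubated on ice for 15 min with 0.5 nmol/L [3H]LTB4 and competitor. Samples were filtered on GF/C, washed and counted. Nonspecific binding was defined with 1000-fold unlabeled LTB4. IC50 was read graphically; mean of three replicates.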

Sequence of Leukotriene B4 receptor 1 (Q15722 whole entry): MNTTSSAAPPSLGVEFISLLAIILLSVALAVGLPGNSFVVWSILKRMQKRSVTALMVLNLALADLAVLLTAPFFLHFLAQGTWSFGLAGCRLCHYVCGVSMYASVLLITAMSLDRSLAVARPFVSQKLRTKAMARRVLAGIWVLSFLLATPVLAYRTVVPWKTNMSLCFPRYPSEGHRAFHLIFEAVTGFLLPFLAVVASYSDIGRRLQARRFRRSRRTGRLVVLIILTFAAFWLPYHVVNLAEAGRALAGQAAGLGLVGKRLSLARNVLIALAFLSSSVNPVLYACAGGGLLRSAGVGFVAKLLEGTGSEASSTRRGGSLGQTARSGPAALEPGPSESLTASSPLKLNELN

| pIC50 | SMILES |
| --- | --- |
| 5.40 | CC(C)(CCCCOc1cc(-c2ccccc2)c2ccccc2n1)C(=O)O |
| 7.00 | Cc1ccc(-c2cc(OCCCCC(C)(C)C(=O)O)nc3ccccc23)cc1 |
| 6.82 | O=C(O)CCCCCOc1cc(-c2ccc(Cl)cc2)c2ccccc2n1 |

Further lines, the molecule ahead of its results:

| SMILES | pIC50 |
| --- | --- |
| CC(C)(CCCCOc1cc(-c2ccc(N)cc2)c2ccccc2n1)C(=O)O | 6.60 |
| COc1ccc(/C=C/CCCCOc2ccc(C(=O)c3cccc(C(=O)O)c3)cc2CCC(=O)O)cc1 | 8.46 |
| CC(C)(CCCCOc1cc(-c2ccc(Cl)cc2)c2ccccc2n1)c1nnn[nH]1 | 7.30 |

tested on: Leukotriene B4 receptor 1 (Cavia porcellus); assay: Inhibition of [3H]LTB4 binding to Leukotriene B4 receptor in the guinea pig spleen membranes at a dose of 10 uM; details: Membrane

| inhibition [%] | SMILES |
| --- | --- |
| 0 | O=C(O)CCCCOc1cc(-c2ccccc2)c2ccccc2n1 |
| 34 | O=C(O)CCCCCCc1cc(-c2ccccc2)c2ccccc2n1 |
| 14 | OCCCCCCOc1cc(-c2ccccc2)c2ccccc2n1 |
| 27 | O=C(O)CCCC/C=C/c1cc(-c2ccccc2)c2ccccc2n1 |
| 12 | O=C(CCCCCOc1cc(-c2ccccc2)c2ccccc2n1)N1CCCC1 |

Second part, the molecule before the results:

| SMILES | inhibition [%] |
| --- | --- |
| CC(=O)Nc1ccc(-c2cc(OCCCCC(C)(C)C(=O)O)nc3ccccc23)cc1 | 23 |
| CC(C)(CCCCSc1cc(-c2ccccc2)c2ccccc2n1)C(=O)O | 33 |
| CC(C)(CCCCNc1cc(-c2ccccc2)c2ccccc2n1)C(=O)O | 0 |
| COc1ccccc1-c1cc(OCCCCC(C)(C)C(=O)O)nc2ccccc12 | 36 |
